Screening data as filed in PubChem BioAssay.
Compounds with a hit are over-represented: about 1.8% of the library has one in this group of screens.
M5 PAM: positive allosteric modulators of human muscarinic M5 receptor. activation, % at 3 µM. hit rate 0.3% among 360,000. CHO-K1 hM5, Fluo-8 calcium, ACh EC20 PAM; 0% = ACh EC20, 100% = ACh EC100. P08912;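 active = activation above the run cutoff, the mean activation of all test compounds plus 3 SD, cut at about 18% in these data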
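Assay system: CHO-K1 hM5 cells. Also added: acetylcholine at EC20 concentration, added after compound. Dosing: 3 µM, single dose. Times: compound preincubation 140 s before EC20 acetylcholine addition. Signal: Fluo-8 calcium fluorescence. Measure: % activation relative to EC20 and EC100 ACh responses. Repeats: singlicate, one well per test compound.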
M4 ag: CHRM4 agonism in calcium assay. activation, % at 3 µM. P08173. hit rate 0.14% among 360,000. CHO-K1 hM4/Gqi5, Fluo-8 calcium fluorescence; vehicle 0%, full acetylcholine response 100%;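 active = activation above the run mean over all test wells plus 3 SD, cut at about 32% in these data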;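 note: peak over basal fluorescence ratio per well then scaled between controls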
Target sequence (P08173 whole entry, looked up): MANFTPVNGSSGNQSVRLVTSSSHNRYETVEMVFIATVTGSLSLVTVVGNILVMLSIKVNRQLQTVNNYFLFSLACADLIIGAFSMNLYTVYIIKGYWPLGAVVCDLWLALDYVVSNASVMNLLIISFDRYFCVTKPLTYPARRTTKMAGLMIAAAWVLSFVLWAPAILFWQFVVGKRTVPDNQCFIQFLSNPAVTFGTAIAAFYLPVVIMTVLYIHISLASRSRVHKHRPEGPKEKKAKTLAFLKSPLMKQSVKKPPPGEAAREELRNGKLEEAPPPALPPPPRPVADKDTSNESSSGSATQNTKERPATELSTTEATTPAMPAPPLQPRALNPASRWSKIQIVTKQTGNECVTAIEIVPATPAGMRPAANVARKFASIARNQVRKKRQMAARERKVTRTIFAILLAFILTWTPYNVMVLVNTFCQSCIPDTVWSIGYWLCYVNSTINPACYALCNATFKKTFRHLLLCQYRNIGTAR
CHRM4 PAM: positive allosteric modulators of human muscarinic M4 receptor | CHO-K1 hM4/Gqi5, Fluo-8 calcium fluorescence, ACh EC20; 0% = ACh EC20, 100% = maximal ACh | activation, % at 3 µM | hit rate 0.4% among 360,000 | AID 624126;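 active = activation above its plate's cutoff, the mean activation of sample wells plus 3 SD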
CHRM5 antagonist: antagonists of human muscarinic M5 receptor (CHRM5); P08912; CHO-hM5 cells, Fluo-8 calcium fluorescence, ACh EC80; inhibition, % at 3 µM; hit rate 0.59% among 360,000; AID 624040;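 active = inhibition above a per-plate cutoff, the mean of that plate's test compounds plus 3 SD, cut at about 27% in these data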
CHRM4 antagonist: CHRM4 antagonism in calcium assay; P08173; CHO-hM4 cells, ACh EC80, Fluo-8 calcium fluorescence; inhibition, % at 3 µM; hit rate 0.73% among 360,000; AID 624125;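 active = inhibition above its plate's cutoff, the mean inhibition of sample wells plus 3 SD, cut at about 27% in these data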
M5 ag: agonists of human muscarinic M5 receptor (CHRM5) | hit rate 0.19% among 360,000 | CHO-K1 hM5 cells, Fluo-8 calcium fluorescence; 0% DMSO wells, 100% maximal acetylcholine response | AID 624037 | activation, % at 3 µM;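 active = activation above the run's mean over test compounds plus 3 SD, cut at about 23% in these data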;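 note: signal is peak over basal fluorescence ratio across the kinetic read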
Each line names hits and unclear results; the compound was inactive in the other large screens; ! = a repeat was not active.

Cc1nn(C(C)C(=O)NCCc2ccco2)c(=O)c2nn(-c3ccccc3)c(C)c12 (stereo not given)	M5 PAM 23.5, CHRM4 PAM 50.7
COc1ccc(OC)c(-c2cc(C(=O)N/N=C/c3cc(OC)c(OC)cc3OC)c3ccccc3n2)c1	none
CCN(C(=O)c1cccs1)c1nc(-c2ccc(OC)cc2)cs1	none
Cc1cc(C)n2c(Nc3ccc4c(c3)OCCO4)c(CCc3ccccc3)nc2n1	none
CC(C)OP(=O)(OC(C)C)C(Nc1ccc(C(=O)O)cc1)c1ccccc1 (stereo not given)	CHRM4 PAM 31.8, CHRM4 antagonist 38.0
Cc1cc(O)c(C(C)C)cc1NC(=O)Nc1ccc([N+](=O)[O-])cc1	none
COc1ccc(/C(O)=C2\C(=O)C(=O)N(c3cc(C)on3)C2c2ccc(OC)c(OC)c2)cc1OC (stereo not given)	none
CCOc1ccccc1Nc1nnc(SCC(=O)N(C)C2CCS(=O)(=O)C2)s1 (stereo not given)	none
CS(=O)(=O)c1ccccc1C(=O)Nc1ccc(-c2nc3ccccc3[nH]2)cc1	none
O=[N+]([O-])c1cccc(COc2ccc(CN3CCCC3)cc2)c1	CHRM4 antagonist 28
Cn1c(NCc2cccnc2)nc2cc(-c3cccc(C(=O)NCCO)c3)sc2c1=O	none
Cc1cc(Br)cn2c(CC(C)(C)C)c(C3CCCCC3)nc12	none
Cn1cc(Cl)c(C(=O)Nc2nc3ccc([N+](=O)[O-])cc3s2)n1	M5 PAM 22.2
COc1ccc(CSC2=CS(=O)(=O)c3ccccc3N2)cc1	none
Cc1ccc(NC(=O)COC(=O)CC2CCCC2)cc1Cl	M5 PAM 23
COC(=O)[C@H](Cc1ccccc1)NC(=O)NCCC1=CCCCC1	CHRM5 antagonist 63
CC(C)(C)OC(=O)C[C@H]1C/C=C\C[C@H](CC(=O)NCCO)C(=O)N2CCC[C@@H]2COC1=O	none
COc1ccc(-c2csc(NC(=O)c3c(OC)cccc3OC)n2)cc1	none
S=C1NC[C@H](Cc2ccccc2)N1CC1CCN(CCCC2CCCC2)CC1	CHRM4 antagonist 42
COCOCCn1cc(CN2CCS(=O)(=O)N(Cc3ccc(-c4ccc(OC)c(OC)c4)cc3)C(C)C2=O)nn1 (stereo not given)	none
CC(=O)Nc1c(I)c(NC(C)=O)c(I)c(C(=O)O)c1I	M5 ag 63!
c1ccc(C2(CN3CCNC[C@H]3Cc3cccc4ccccc34)CC2)cc1	CHRM4 PAM 29
CCCCN1C[C@H](CSC)[C@@H](CC(=O)Nc2ccc(Br)cc2)C1=O	none
CN(C)C(=O)C(=O)c1cccn1-c1ccccc1C#N	none
Cc1cc2c(NCCc3ccccc3)ncnc2s1	none
CCCC(CCC)C(=O)OC1C[C@H]2CC[C@@H](C1)[N+]2(C)C (stereo not given in full)	CHRM5 antagonist 97.8, CHRM4 antagonist 99.1
Cc1onc(-c2ccccc2)c1C(=O)NNC(=S)NC(=O)c1ccc(Br)cc1	M4 ag 60.6, M5 ag 34.6
COc1cccc(/C=C/C(=O)OCC(=O)Nc2ccc3c(c2)OCCO3)c1	none
Cc1cc(C(=O)CSc2nc(N)cc(=O)[nH]2)c(C)n1CC1CCCO1 (stereo not given)	none
COc1ccc(OC)c(Nc2nc(NCCCN(C)C)nc(N)c2[N+](=O)[O-])c1	none
COc1ccccc1CNC(=O)C1Cc2cc(S(=O)(=O)N3CCCC3)ccc2N1C(C)=O (stereo not given)	none
N#CCCN(Cc1ccccc1)C(C(=O)NC1CCCCC1)c1cc2ccccc2o1 (stereo not given)	none
CN(C)c1nn(C(=O)Nc2cccc(C(F)(F)F)c2)cc1-c1ccccc1	CHRM5 antagonist 36, CHRM4 antagonist 27
Cc1ccc(S(=O)(=O)c2ccc([N+](=O)[O-])o2)cc1	CHRM4 antagonist 36
O=C(O)C1Nc2c(C(F)(F)F)ccc(Cl)c2C2C=CCC12 (stereo not given)	M5 PAM 19
CCCCn1c(N)c(N(CCOC)C(=O)C2CCN(S(=O)(=O)c3ccc(C)cc3C)CC2)c(=O)[nH]c1=O	CHRM4 PAM 24
